Source: ChEMBL document CHEMBL3627671, “Novel derivatives of nitro-substituted salicylic acids: Synthesis, antimicrobial activity and cytotoxicity” (Bioorg Med Chem, 2015)
≈ marks a conversion by molar mass, not a printed value.

How the values were obtained:
Assay type in all cases: functional
[1] = test system: Klebsiella pneumoniae; assay: Antibacterial activity against Klebsiella pneumoniae D 11750/08 after 48 hrs by microdilution broth method; settings: D 11750/08, 48 h
In short: (§1)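 Mueller-Hinton broth microdilution (modified M07-A07), pH 7.4 (±0.2). Compounds dissolved in DMSO, tested at final 500 to 0.49 µmol/L. Inoculum in sterile water matched to 0.5 McFarland. Incubated in the dark, humid atmosphere, 35 °C, read at 24 and 48 h visually and at 540 nm. MIC taken as ≥95% growth reduction (IC95) versus control.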

[2] = test system: Trichosporon asahii; assay: Antifungal activity against Trichosporon asahii 1188 after 24 hrs by microdilution broth method; settings: Trichosporon asahii, 1188, 24 h
In short: (§2)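 CLSI M27-A3 broth microdilution in RPMI 1640 with glutamine, buffered to pH 7.0 with MOPS; DMSO diluent. Yeast inoculum 5 × 10^3 ± 0.2 CFU/mL. Moulds grown on Sabouraud agar 3–10 days before spore harvest, final inoculum 0.5-5 × 10^4 CFU/mL, checked in a Bürker chamber. Incubated dark, humid, 35 °C, read at 24 and 48 h visually and at 540 nm. MIC taken as ≥80% (yeasts) or ≥50% (filamentous) growth reduction versus control.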

[3] = test system: Staphylococcus aureus; assay: Antibacterial activity against Staphylococcus aureus CCM 4516/08 after 48 hrs by microdilution broth method; settings: CCM 4516/08, 48 h
[4] = test system: Mycobacterium avium; assay: Antimycobacterial activity against Mycobacterium avium 330/80 after 14 days; settings: 330/80, 336 h
[5] = test system: Mycobacterium kansasii; assay: Antimycobacterial activity against Mycobacterium kansasii 6509/96 after 14 days; settings: 6509/96, 336 h
In short: (§3)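 Šula's semisynthetic medium micromethod at 37 °C, read after 7, 14 and 21 days. The 1.0 McFarland suspension was diluted 10^-4. MIC determined. 6509/96 is a clinical isolate.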

[6] = test system: Candida tropicalis; assay: Antifungal activity against Candida tropicalis 156 after 24 hrs by microdilution broth method; settings: Candida tropicalis, 156, 24 h; in short: as §2
[7] = test system: Mycobacterium kansasii; assay: Antimycobacterial activity against Mycobacterium kansasii 235/80 after 14 days; settings: 235/80, 336 h; in short: as §3
[8] = test system: Lichtheimia corymbifera; assay: Antifungal activity against Absidia corymbifera 272 after 24 hrs by microdilution broth method; settings: Lichtheimia corymbifera, 272, 24 h; in short: as §2
[9] = test system: Enterococcus sp.; assay: Antibacterial activity against Enterococcus sp. J 14365/08 after 48 hrs by microdilution broth method; settings: J 14365/08, 48 h; in short: as §1
[10] = test system: Mycobacterium kansasii; assay: Antimycobacterial activity against Mycobacterium kansasii 6509/96 after 21 days; settings: 6509/96, 504 h; in short: as §3
[11] = test system: Mycobacterium kansasii; assay: Antimycobacterial activity against Mycobacterium kansasii 235/80 after 21 days; settings: 235/80, 504 h; in short: as §3
[12] = test system: Escherichia coli; assay: Antibacterial activity against Escherichia coli CCM4517 after 24 hrs by microdilution broth method; settings: CCM4517, 24 h; in short: as §1
[13] = test system: Klebsiella pneumoniae; assay: Antibacterial activity against Klebsiella pneumoniae D 11750/08 after 24 hrs by microdilution broth method; settings: D 11750/08, 24 h; in short: as §1
[14] = test system: Staphylococcus aureus; assay: Antibacterial activity against methicillin-resistant Staphylococcus aureus H 5996/08 after 48 hrs by microdilution broth method; settings: H 5996/08, 48 h
[15] = test system: Aspergillus fumigatus; assay: Antifungal activity against Aspergillus fumigatus 231 after 24 hrs by microdilution broth method; settings: Aspergillus fumigatus, 231, 24 h; in short: as §2
[16] = test system: Lichtheimia corymbifera; assay: Antifungal activity against Absidia corymbifera 272 after 48 hrs by microdilution broth method; settings: Lichtheimia corymbifera, 272, 48 h; in short: as §2
[17] = test system: Candida albicans; assay: Antifungal activity against Candida albicans ATCC 44859 after 24 hrs by microdilution broth method; settings: ATCC 44859, 24 h; in short: as §2
[18] = test system: Mycobacterium tuberculosis; assay: Antimycobacterial activity against Mycobacterium tuberculosis H37Rv 331/88 after 21 days; settings: H37Rv 331/88, 504 h
[19] = test system: Candida albicans; assay: Antifungal activity against Candida albicans ATCC 44859 after 48 hrs by microdilution broth method; settings: ATCC 44859, 48 h; in short: as §2
[20] = test system: Trichophyton mentagrophytes; assay: Antifungal activity against Trichophyton mentagrophytes 445 after 24 hrs by microdilution broth method; settings: Trichophyton mentagrophytes, 445, 24 h
[21] = test system: Staphylococcus aureus; assay: Antibacterial activity against Staphylococcus aureus CCM 4516/08 after 24 hrs by microdilution broth method; settings: CCM 4516/08, 24 h
[22] = test system: Pseudomonas aeruginosa; assay: Antibacterial activity against Pseudomonas aeruginosa CCM 1961 after 24 hrs by microdilution broth method; settings: CCM 1961, 24 h; in short: as §1
[23] = test system: Trichophyton mentagrophytes; assay: Antifungal activity against Trichophyton mentagrophytes 445 after 48 hrs by microdilution broth method; settings: Trichophyton mentagrophytes, 445, 48 h
[24] = test system: Pichia kudriavzevii; assay: Antifungal activity against Candida krusei E28 after 48 hrs by microdilution broth method; settings: E28, 48 h; in short: as §2
[25] = test system: Mycobacterium avium; assay: Antimycobacterial activity against Mycobacterium avium 330/80 after 21 days; settings: 330/80, 504 h
[26] = test system: Staphylococcus aureus; assay: Antibacterial activity against methicillin-resistant Staphylococcus aureus H 5996/08 after 24 hrs by microdilution broth method; settings: H 5996/08, 24 h
[27] = test system: Staphylococcus epidermidis; assay: Antibacterial activity against Staphylococcus epidermidis H 6966/08 after 24 hrs by microdilution broth method; settings: H 6966/08, 24 h; in short: as §1
[28] = test system: Mycobacterium kansasii; assay: Antimycobacterial activity against Mycobacterium kansasii 235/80 after 7 days; settings: 235/80, 168 h; in short: as §3
[29] = test system: Klebsiella pneumoniae; assay: Antibacterial activity against ESBL-positive Klebsiella pneumoniae J 14368/08 after 24 hrs by microdilution broth method; settings: J 14368/08, 24 h; in short: as §1
[30] = test system: Mycobacterium tuberculosis; assay: Antimycobacterial activity against Mycobacterium tuberculosis H37Rv 331/88 after 14 days; settings: H37Rv 331/88, 336 h
[31] = test system: Enterococcus sp.; assay: Antibacterial activity against Enterococcus sp. J 14365/08 after 24 hrs by microdilution broth method; settings: J 14365/08, 24 h; in short: as §1
[32] = test system: Aspergillus fumigatus; assay: Antifungal activity against Aspergillus fumigatus 231 after 48 hrs by microdilution broth method; settings: Aspergillus fumigatus, 231, 48 h; in short: as §2
[33] = test system: Pichia kudriavzevii; assay: Antifungal activity against Candida krusei E28 after 24 hrs by microdilution broth method; settings: E28, 24 h; in short: as §2
[34] = test system: Staphylococcus epidermidis; assay: Antibacterial activity against Staphylococcus epidermidis H 6966/08 after 48 hrs by microdilution broth method; settings: H 6966/08, 48 h; in short: as §1
[35] = test system: Klebsiella pneumoniae; assay: Antibacterial activity against ESBL-positive Klebsiella pneumoniae J 14368/08 after 48 hrs by microdilution broth method; settings: J 14368/08, 48 h; in short: as §1
[36] = test system: Trichosporon asahii; assay: Antifungal activity against Trichosporon asahii 1188 after 48 hrs by microdilution broth method; settings: Trichosporon asahii, 1188, 48 h; in short: as §2
[37] = test system: Escherichia coli; assay: Antibacterial activity against Escherichia coli CCM4517 after 48 hrs by microdilution broth method; settings: CCM4517, 48 h; in short: as §1
[38] = test system: Mycobacterium kansasii; assay: Antimycobacterial activity against Mycobacterium kansasii 6509/96 after 7 days; settings: 6509/96, 168 h; in short: as §3
[39] = test system: Nakaseomyces glabratus; assay: Antifungal activity against Candida glabrata 20/I after 24 hrs by microdilution broth method; in short: as §2
[40] = test system: Nakaseomyces glabratus; assay: Antifungal activity against Candida glabrata 20/I after 48 hrs by microdilution broth method; in short: as §2
[41] = test system: Pseudomonas aeruginosa; assay: Antibacterial activity against Pseudomonas aeruginosa CCM 1961 after 48 hrs by microdilution broth method; settings: CCM 1961, 48 h; in short: as §1
[42] = test system: Candida tropicalis; assay: Antifungal activity against Candida tropicalis 156 after 48 hrs by microdilution broth method; settings: Candida tropicalis, 156, 48 h; in short: as §2

O=C(Nc1ccc([N+](=O)[O-])c(C(F)(F)F)c1)c1ccc([N+](=O)[O-])cc1O
MIC [1]: > 500 µM
MIC [2]: 250 µM (≈ 92.8 µg/mL)
MIC [3]: 7.81 µM (≈ 2.9 µg/mL)
MIC [4]: 62.5 µM (≈ 23.2 µg/mL)
MIC [5]: 32 µM (≈ 11.9 µg/mL)
MIC [6]: > 500 µM
MIC [7]: 32 µM (≈ 11.9 µg/mL)
MIC [8]: 125 µM (≈ 46.4 µg/mL)
MIC [9]: 500 µM (≈ 186 µg/mL)
MIC [10]: 32 µM (≈ 11.9 µg/mL)
MIC [11]: 32 µM (≈ 11.9 µg/mL)
MIC [12]: > 500 µM
MIC [13]: > 500 µM
MIC [14]: 3.9 µM (≈ 1.45 µg/mL)
MIC [15]: 250 µM (≈ 92.8 µg/mL)
MIC [16]: 125 µM (≈ 46.4 µg/mL)
MIC [17]: > 500 µM
MIC [18]: 16 µM (≈ 5.94 µg/mL)
MIC [19]: > 500 µM
MIC [20]: 500 µM (≈ 186 µg/mL)
MIC [21]: 7.81 µM (≈ 2.9 µg/mL)
MIC [22]: > 500 µM
MIC [23]: > 500 µM
MIC [24]: 250 µM (≈ 92.8 µg/mL)
MIC [25]: 62.5 µM (≈ 23.2 µg/mL)
MIC [26]: 3.9 µM (≈ 1.45 µg/mL)
MIC [27]: 7.81 µM (≈ 2.9 µg/mL)
MIC [28]: 16 µM (≈ 5.94 µg/mL)
MIC [29]: > 500 µM
MIC [30]: 16 µM (≈ 5.94 µg/mL)
MIC [31]: 250 µM (≈ 92.8 µg/mL)
MIC [32]: 250 µM (≈ 92.8 µg/mL)
MIC [33]: 250 µM (≈ 92.8 µg/mL)
MIC [34]: 7.81 µM (≈ 2.9 µg/mL)
MIC [35]: > 500 µM
MIC [36]: 500 µM (≈ 186 µg/mL)
MIC [37]: > 500 µM
MIC [38]: 16 µM (≈ 5.94 µg/mL)
MIC [39]: > 500 µM
MIC [40]: > 500 µM
MIC [41]: > 500 µM
MIC [42]: > 500 µM

O=C(Nc1cccc([N+](=O)[O-])c1)c1ccc([N+](=O)[O-])cc1O
MIC [1]: > 250 µM
MIC [2]: > 250 µM
MIC [3]: 62.5 µM (≈ 19 µg/mL)
MIC [4]: 125 µM (≈ 37.9 µg/mL)
MIC [5]: 32 µM (≈ 9.7 µg/mL)
MIC [6]: > 250 µM
MIC [7]: 32 µM (≈ 9.7 µg/mL)
MIC [8]: > 250 µM
MIC [9]: > 250 µM
MIC [10]: 32 µM (≈ 9.7 µg/mL)
MIC [11]: 62.5 µM (≈ 19 µg/mL)
MIC [12]: > 250 µM
MIC [13]: > 250 µM
MIC [14]: 125 µM (≈ 37.9 µg/mL)
MIC [15]: > 250 µM
MIC [16]: > 250 µM
MIC [17]: > 250 µM
MIC [18]: 32 µM (≈ 9.7 µg/mL)
MIC [19]: > 250 µM
MIC [20]: > 250 µM
MIC [21]: 62.5 µM (≈ 19 µg/mL)
MIC [22]: > 250 µM
MIC [23]: > 250 µM
MIC [24]: > 250 µM
MIC [25]: 125 µM (≈ 37.9 µg/mL)
MIC [26]: 125 µM (≈ 37.9 µg/mL)
MIC [27]: 31.2 µM (≈ 9.48 µg/mL)
MIC [28]: 32 µM (≈ 9.7 µg/mL)
MIC [29]: > 250 µM
MIC [30]: 32 µM (≈ 9.7 µg/mL)
MIC [31]: > 250 µM
MIC [32]: > 250 µM
MIC [33]: > 250 µM
MIC [34]: 62.5 µM (≈ 19 µg/mL)
MIC [35]: > 250 µM
MIC [36]: > 250 µM
MIC [37]: > 250 µM
MIC [38]: 32 µM (≈ 9.7 µg/mL)
MIC [39]: > 250 µM
MIC [40]: > 250 µM
MIC [41]: > 250 µM
MIC [42]: > 250 µM
